Data reported in ChEMBL document CHEMBL1138931, “Synthesis and antimalarial efficacy of aza-fused rhodacyanines in vitro and in the P. berghei mouse model” (J Med Chem, 2006).

Tests used:
Mus musculus [1] = experiment: Activity in ICR mice (Mus musculus) infected with Plasmodium berghei NK65 after 4 days at 20 mg/kg/day, intraperitoneally assessed as mean survival days; assay type: functional; details: route intraperitoneal
How it was run: (§1)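 Peters' 4-day suppressive test; P. berghei NK65 (drug-sensitive) in groups of five ICR mice; compound given daily for 4 days, ip or po at the stated mg kg-1 day-1. Mice followed after treatment ends; mean survival days recorded against untreated infected controls.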

Mus musculus [2] = experiment: Activity in ICR mice (Mus musculus) infected with Plasmodium berghei NK65 after 4 days at 10 mg/kg/day, intraperitoneally assessed as mean survival days; assay type: functional; details: route intraperitoneal; how it was run: as §1
L6 [3] = experiment: Selectivity index, EC50 for L6 cells/EC50 for Plasmodium falciparum K1; assay type: functional
How it was run: (§2)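 Rat skeletal myoblast L-6 line used for cytotoxicity; EC50 determined. Antiplasmodial EC50 was measured against chloroquine-resistant P. falciparum strain K1 in vitro by the Desjardins method. Selectivity index = EC50(L-6)/EC50(P. falciparum K1).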

L6 [4] = experiment: Cytotoxicity against rat L6 cell line; assay type: functional, cell-based; how it was run: as §2
Plasmodium berghei [5] = experiment: Suppression of Plasmodium berghei NK65 infected ICR mice (Mus musculus) at 100 mg/kg/day peroral dose over 4 days; assay type: functional; details: route oral
How it was run: (§3)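 Peters' 4-day suppressive test: ICR mice (five per group) infected with drug-sensitive P. berghei NK65, dosed daily for 4 days intraperitoneally or per os. Percent suppression = reduction of parasitemia in treated versus untreated infected control mice. Mice were observed after treatment to record mean survival days.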

Mus musculus [6] = experiment: Activity in ICR mice (Mus musculus) infected with Plasmodium berghei NK65 after 4 days at 40 mg/kg/day, intraperitoneally assessed as mean survival days; assay type: functional; details: route intraperitoneal; how it was run: as §1
Mus musculus [7] = experiment: Activity in ICR mice (Mus musculus) infected with Plasmodium berghei NK65 after 4 days at 25 mg/kg/day, intraperitoneally assessed as mean survival days; assay type: functional; details: route intraperitoneal; how it was run: as §1
Mus musculus [8] = experiment: Activity in ICR mice (Mus musculus) infected with Plasmodium berghei NK65 after 4 days at 100 mg/kg/day, perorally assessed as mean survival days; assay type: functional; details: route oral; how it was run: as §1
Plasmodium falciparum = experiment: Antimalarial activity against chloroquine-resistant Plasmodium falciparum K1; assay type: functional, organism-based
How it was run: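 P. falciparum K1 (chloroquine-resistant) tested in vitro by the Desjardins method; activity given as EC50.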

Plasmodium berghei [9] = experiment: Suppression of Plasmodium berghei NK65 infected ICR mice (Mus musculus) at 25 mg/kg/day intraperitoneal dose over 4 days; assay type: functional; how it was run: as §3
Plasmodium berghei [10] = experiment: Suppression of Plasmodium berghei NK65 infected ICR mice (Mus musculus) at 10 mg/kg/day intraperitoneal dose over 4 days; assay type: functional; how it was run: as §3
Plasmodium berghei [11] = experiment: Suppression of Plasmodium berghei NK65 infected ICR mice (Mus musculus) at 20 mg/kg/day intraperitoneal dose over 4 days; assay type: functional; how it was run: as §3
Plasmodium berghei [12] = experiment: Suppression of Plasmodium berghei NK65 infected ICR mice (Mus musculus) at 40 mg/kg/day intraperitoneal dose over 4 days; assay type: functional; how it was run: as §3

SMILES	Selectivity index (L6 [3])	EC50 (L6 [4]) [nM]	Activity (Mus musculus [7]) [days]	EC50 (Plasmodium falciparum) [nM]	Activity (Plasmodium berghei [9]) [%]	other results
CCN1C(=O)/C(=c2/s/c(=C3/C=CC=CN3C)c(=O)n2CC)S/C1=N\c1sc2cc(Cl)ccc2[n+]1C.[Cl-]	4600	46000	25.3	10		Activity (Mus musculus [1]): 20.3 days; Activity (Mus musculus [2]): 11.8 days; Activity (Plasmodium berghei [5]): 41.7%; Activity (Mus musculus [6]): 7 days; Activity (Mus musculus [8]): 6.5 days
CCN1C(=O)/C(=c2/s/c(=C3/C=CC=CN3C)c(=O)n2CC)S/C1=N\c1scc(-c2ccc(Cl)cc2)[n+]1C.[Cl-]			5.3		95.6	
CCN1C(=O)/C(=C2\C=Cc3ccccc3N2C)S/C1=N\c1cccc[n+]1C.[Cl-]	20000	120000		5.9		
CCN(CC)CCCC(C)Nc1ccnc2cc(Cl)ccc12 (stereo not given) [CHLOROQUINE]				150		Activity (Mus musculus [2]): 22.7 days; Activity (Plasmodium berghei [10]): 90.6%
CCN1C(=O)/C(=c2/s/c(=C3/SCCN3C)c(=O)n2CC)S/C1=N\c1sc2cc(OC)ccc2[n+]1C.[Cl-]			5		95	
CCN1C(=O)/C(=c2/s/c(=C3/C=CC=CN3C)c(=O)n2CC)S/C1=N\c1sc2cc(F)ccc2[n+]1C.[Cl-]			10.8		79.5	
CCN1C(=O)/C(=C2\C=Cc3ccccc3N2C)S/C1=N\c1sc2cc(Cl)ccc2[n+]1C.[Cl-]	2500	11000		4.4		
CCN1C(=O)/C(=c2/s/c(=C3/C=Cc4ccccc4N3C)c(=O)n2CC)S/C1=N\c1sc2cc(Cl)ccc2[n+]1C.[Cl-]			7		49.7	
C=CCN1C(=O)/C(=c2/s/c(=C3/C=CC=CN3C)c(=O)n2CC)S/C1=N\c1sc2cc(Cl)ccc2[n+]1C.[Cl-]			18		95.7	
CCN1C(=O)/C(=c2/s/c(=C3/C=CC=CN3C)c(=O)n2CC)S/C1=N\c1sc2ccccc2[n+]1C.[Cl-]	640	14000	22	22	96.4	Activity (Mus musculus [1]): 19 days; Activity (Mus musculus [2]): 9.8 days; Activity (Mus musculus [6]): 7.8 days; Activity (Plasmodium berghei [11]): 92.4%; Activity (Plasmodium berghei [12]): 97.8%; Activity (Plasmodium berghei [10]): 70.8%
CCN1C(=O)/C(=c2/s/c(=C3/SCCN3C)c(=O)n2CC)S/C1=N\c1sc2cc(Cl)ccc2[n+]1C.[Cl-]	520	12000	16	23		
C=CC[n+]1ccccc1/C=c1\s/c(=C2/Sc3ccccc3N2C)c(=O)n1C.Cc1ccc(S(=O)(=O)[O-])cc1	5000	100000		19		Activity (Plasmodium berghei [10]): 27%
CCN1C(=O)/C(=C2\Sc3ccccc3N2C)S/C1=N\c1sc2cc(Cl)ccc2[n+]1C.[Cl-]			5.5			
CCN1C(=O)/C(=c2/s/c(=C3/C=Cc4ccccc4N3C)c(=O)n2CC)S/C1=N\c1cccc[n+]1C.[Cl-]			5.6		78.4	
CCn1c(=O)/c(=C2\C=CC=CN2C)s/c1=C1\S/C(=N\c2sc3cc(Cl)ccc3[n+]2C)N(C(C)C)C1=O.[Cl-]			7.7			
C=CCN1C(=O)/C(=c2/s/c(=C3/SCCN3C)c(=O)n2CC)S/C1=N\c1sc2cc(Cl)ccc2[n+]1C.[Cl-]			12.8		73.1	
CCN1C(=O)/C(=c2/s/c(=C3/C=CC=CN3C)c(=O)n2CC)S/C1=N\c1sc2cc(OC)ccc2[n+]1C.[Cl-]			6.3		98.3	
